ChEMBL document CHEMBL1268941, “Bromophenols as Candida albicans isocitrate lyase inhibitors” (Bioorg Med Chem Lett, 2010)
Converted amounts (≈) assume the structure as drawn.

Key:
Salmonella typhimurium = experiment: Antimicrobial activity against Salmonella Typhimurium ATCC 14028 after 24 hrs by broth dilution method; format: functional, Salmonella enterica subsp. enterica serovar Typhimurium; settings: Salmonella enterica, ATCC 14028, 24 h
Method in brief: (§1)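 Test bacteria grown overnight at 37 °C in LB broth, centrifuged and washed twice in sterile distilled water. Compound stocks made in DMSO and diluted in broth. Each microtiter well received 10 µl of broth holding about 10⁵ cfu/ml of bacteria. Plates incubated 24 h at 37 °C. Read-out was the MIC.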

[1] = test system: Trichophyton mentagrophytes; experiment: Antimicrobial activity against Trichophyton mentagrophytes IFO 40996 after 48 to 72 hrs by broth dilution method; format: functional
Method in brief: (§2)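 For C. albicans, cells were grown 48 h at 28 °C in YPD broth (1% yeast extract, 2% peptone, 2% dextrose), centrifuged and washed twice in sterile distilled water. A. fumigatus, T. rubrum and T. mentagrophytes were grown on potato dextrose agar for 2 weeks at 28 °C. Compound stocks made in DMSO. Microtiter plates incubated 48–72 h at 28 °C. Read-out was the MIC.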

Isocitrate lyase = Isocitrate lyase (Candida albicans, UniProt Q9P8Q7); experiment: Inhibition of Candida albicans ATCC 10231 isocitrate lyase
Aspergillus fumigatus = experiment: Antimicrobial activity against Aspergillus fumigatus HIC 6094 after 48 to 72 hrs by broth dilution method; format: functional; method in brief: as §2
Trichophyton rubrum = experiment: Antimicrobial activity against Trichophyton rubrum IFO 9185 after 48 to 72 hrs by broth dilution method; format: functional; method in brief: as §2
Staphylococcus aureus = experiment: Antimicrobial activity against Staphylococcus aureus ATCC 6538p after 24 hrs by broth dilution method; format: functional; method in brief: as §1
Bacillus subtilis = experiment: Antimicrobial activity against Bacillus subtilis ATCC 6633 after 24 hrs by broth dilution method; format: functional; settings: ATCC 6633, 24 h; method in brief: as §1
Micrococcus luteus = experiment: Antimicrobial activity against Micrococcus luteus IFO 12708 after 24 hrs by broth dilution method; format: functional; settings: IFO 12708, 24 h; method in brief: as §1
Candida albicans = experiment: Antimicrobial activity against Candida albicans ATCC 10231 after 48 to 72 hrs by broth dilution method; format: functional; method in brief: as §2
Proteus vulgaris = experiment: Antimicrobial activity against Proteus vulgaris ATCC 3851 after 24 hrs by broth dilution method; format: functional; settings: ATCC 3851, 24 h; method in brief: as §1

Isocitrate lyase, sequence (Q9P8Q7 whole entry): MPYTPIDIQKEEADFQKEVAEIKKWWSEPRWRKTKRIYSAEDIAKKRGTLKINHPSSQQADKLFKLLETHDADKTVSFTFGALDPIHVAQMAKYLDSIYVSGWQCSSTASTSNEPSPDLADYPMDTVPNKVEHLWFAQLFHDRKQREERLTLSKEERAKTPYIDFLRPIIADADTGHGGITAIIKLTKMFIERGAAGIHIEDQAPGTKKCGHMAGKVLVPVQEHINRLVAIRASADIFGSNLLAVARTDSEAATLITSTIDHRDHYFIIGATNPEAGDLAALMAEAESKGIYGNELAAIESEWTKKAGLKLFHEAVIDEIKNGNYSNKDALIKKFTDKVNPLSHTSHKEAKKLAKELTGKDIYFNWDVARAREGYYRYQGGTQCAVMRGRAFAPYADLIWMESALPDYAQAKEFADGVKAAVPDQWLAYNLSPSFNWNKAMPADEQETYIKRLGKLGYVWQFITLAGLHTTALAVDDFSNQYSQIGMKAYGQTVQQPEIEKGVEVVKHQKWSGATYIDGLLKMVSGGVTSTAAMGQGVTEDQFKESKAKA

SMILES | MIC (Salmonella typhimurium) [µg/mL] | MIC [1] [µg/mL] | IC50 (Isocitrate lyase) [µM] | MIC (Aspergillus fumigatus) [µg/mL] | MIC (Trichophyton rubrum) [µg/mL] | MIC (Staphylococcus aureus) [µg/mL] | MIC (Bacillus subtilis) [µg/mL] | MIC (Micrococcus luteus) [µg/mL] | MIC (Candida albicans) [µg/mL] | MIC (Proteus vulgaris) [µg/mL]
Oc1ccc(Oc2ccc(O)c(O)c2)cc1O | 100 (≈ 427 µM) | > 100 | > 100 | > 100 | > 100 | 50 (≈ 213 µM) | > 100 | 100 (≈ 427 µM) | > 100 | > 100
Oc1ccc(Oc2cc(O)c(O)cc2Br)cc1O | 100 (≈ 319 µM) | > 100 | 68.2 | > 100 | > 100 | 100 (≈ 319 µM) | > 100 | 100 (≈ 319 µM) | > 100 | > 100
Oc1cc(Br)c(Oc2cc(O)c(O)cc2Br)cc1O | 100 (≈ 255 µM) | > 100 | 30.9 | > 100 | > 100 | 100 (≈ 255 µM) | 100 (≈ 255 µM) | 50 (≈ 128 µM) | > 100 | 100 (≈ 255 µM)
O=C(c1ccc(O)c(O)c1)c1ccc(O)c(O)c1 | > 100 | > 100 | 22.6 | > 100 | > 100 | > 100 | > 100 | > 100 | > 100 | > 100
O=C(c1cc(O)c(O)c(Br)c1)c1cc(O)c(O)c(Br)c1 | > 100 | > 100 | 8.89 | > 100 | > 100 | > 100 | 100 (≈ 248 µM) | 100 (≈ 248 µM) | > 100 | > 100
Oc1ccc(CCc2ccc(O)c(O)c2)cc1O | 100 (≈ 406 µM) | 100 (≈ 406 µM) | 58.5 | > 100 | > 100 | 50 (≈ 203 µM) | 100 (≈ 406 µM) | 100 (≈ 406 µM) | > 100 | 100 (≈ 406 µM)
Oc1cc(Br)c(CCc2cc(O)c(O)cc2Br)cc1O | 50 (≈ 124 µM) | 100 (≈ 247 µM) | 21.2 | 50 (≈ 124 µM) | 50 (≈ 124 µM) | 50 (≈ 124 µM) | 50 (≈ 124 µM) | 50 (≈ 124 µM) | 50 (≈ 124 µM) | 50 (≈ 124 µM)
Oc1ccc(COCc2ccc(O)c(O)c2)cc1O | > 100 | > 100 | > 381 | > 100 | > 100 | > 100 | > 100 | > 100 | > 100 | > 100
Oc1cc(Oc2cc(O)c(O)c(Br)c2Br)c(Br)c(Br)c1O | 50 (≈ 90.9 µM) | 25 (≈ 45.5 µM) | 11.6 | 25 (≈ 45.5 µM) | 12.5 (≈ 22.7 µM) | 50 (≈ 90.9 µM) | 25 (≈ 45.5 µM) | 50 (≈ 90.9 µM) | 25 (≈ 45.5 µM) | 25 (≈ 45.5 µM)
O=C(c1cc(O)c(O)c(Br)c1)c1cc(O)c(O)c(Br)c1Br | 100 (≈ 207 µM) | > 100 | 2.65 | > 100 | > 100 | 100 (≈ 207 µM) | 50 (≈ 104 µM) | 50 (≈ 104 µM) | 100 (≈ 207 µM) | 100 (≈ 207 µM)
Oc1cc(Br)c(CCc2cc(O)c(O)c(Br)c2Br)cc1O | 100 (≈ 207 µM) | > 100 | 14.8 | > 100 | > 100 | 100 (≈ 207 µM) | 50 (≈ 104 µM) | 100 (≈ 207 µM) | 100 (≈ 207 µM) | 100 (≈ 207 µM)
Oc1cc(Br)c(COCc2cc(O)c(O)c(Br)c2Br)cc1O | > 100 | > 100 | 15.6 | > 100 | > 100 | > 100 | > 100 | > 100 | > 100 | > 100
Oc1cc(Cc2cc(O)c(O)c(Br)c2Br)c(Br)c(Br)c1O | 50 (≈ 91.3 µM) | 1.56 (≈ 2.85 µM) | 18.4 | 0.78 (≈ 1.42 µM) | 1.56 (≈ 2.85 µM) | 25 (≈ 45.6 µM) | 25 (≈ 45.6 µM) | 25 (≈ 45.6 µM) | 1.56 (≈ 2.85 µM) | 50 (≈ 91.3 µM)
Oc1cc(Br)c(Cc2cc(O)c(O)cc2Br)cc1O | 25 (≈ 64.1 µM) | 50 (≈ 128 µM) | 46.2 | > 100 | > 100 | 25 (≈ 64.1 µM) | 25 (≈ 64.1 µM) | 12.5 (≈ 32 µM) | > 100 | 25 (≈ 64.1 µM)
Oc1cc(COCc2cc(O)c(O)c(Br)c2Br)c(Br)c(Br)c1O | > 100 | > 100 | 28.1 | > 100 | > 100 | > 100 | > 100 | > 100 | > 100 | > 100
C[C@@H]1[C@H](O)[C@@H](C)/C=C/C=C/C=C/C=C/C=C/C=C/C=C/[C@H](O[C@@H]2O[C@H](C)[C@@H](O)[C@H](N)[C@@H]2O)C[C@@H]2O[C@](O)(C[C@@H](O)C[C@@H](O)[C@H](O)CC[C@@H](O)C[C@@H](O)CC(=O)O[C@H]1C)C[C@H](O)[C@H]2C(=O)O [AMPHOTERICIN B] | – | 3.12 (≈ 3.38 µM) | – | 3.12 (≈ 3.38 µM) | 3.12 (≈ 3.38 µM) | – | – | – | 6.25 (≈ 6.76 µM) | –
CC1(C)S[C@@H]2[C@H](NC(=O)[C@H](N)c3ccccc3)C(=O)N2[C@H]1C(=O)O [AMPICILLIN] | 1.56 (≈ 4.46 µM) | – | – | – | – | 1.56 (≈ 4.46 µM) | 1.56 (≈ 4.46 µM) | 3.12 (≈ 8.93 µM) | – | 3.12 (≈ 8.93 µM)
